According to ChEMBL document CHEMBL1154402, “Antiviral effect of orally administered (-)-beta-D-2-aminopurine dioxolane in woodchucks with chronic woodchuck hepatitis virus infection” (Antimicrob Agents Chemother, 2007):
Calls of active or inactive are those of the source. The calls are words filed in the database; no cut-off is given here.

Key:
[1] = system: Woodchuck hepatitis virus; assay: Antiviral activity against woodchuck hepatitis virus infected woodchucks assessed as log reduction of serum viral DNA per ml of serum after 4 weeks; format: functional
[2] = system: Woodchuck hepatitis virus; assay: Antiviral activity against woodchuck hepatitis virus infected woodchucks assessed as log reduction of serum viral DNA per ml of serum after 12 weeks; format: functional
[3] = system: Woodchuck hepatitis virus; assay: Antiviral activity against woodchuck hepatitis virus chronically infected woodchucks assessed as reduction of viral DNA replicative intermediates at 10 mg/kg/day, po after 4 weeks; format: functional, organism-based
Method in brief: (§1)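 Liver biopsies were taken by ultrasound-guided needle under ketamine/xylazine anaesthesia. Timing was 1 week before and at the end of 4 weeks of once-daily oral dosing (1–30 mg/kg/day or placebo diet; five woodchucks per group). Samples were snap-frozen and stored at –70°C. Hepatic WHV DNA replicative intermediates were quantified by Southern blot hybridization and compared with placebo.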

[4] = system: Woodchuck hepatitis virus; assay: Antiviral activity against woodchuck hepatitis virus chronically infected woodchucks assessed as log reduction of viral DNA replicative intermediates at 30 mg/kg/day, po after 4 weeks relative to control; format: functional, organism-based; method in brief: as §1
Marmota monax [5] = assay: Toxicity in woodchuck hepatitis virus chronically infected woodchucks assessed as change in body weight administered once daily for 4 weeks; format: organism-based; settings: in vivo, 672 h
Marmota monax [6] = assay: Toxicity in woodchuck hepatitis virus chronically infected woodchuck assessed as serum sorbitol dehydrogenase level at 30 mg/kg/day, po after 4 weeks; format: organism-based; design: route oral; settings: in vivo, 672 h
Method in brief: (§2)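 Serum ALT and SDH were measured as hepatocellular injury markers in chronic WHV carriers dosed orally once daily for 4 weeks. Blood was drawn under ketamine (50 mg/kg) and xylazine (5 mg/kg) im anaesthesia before treatment and weekly during treatment.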

Marmota monax [7] = assay: Toxicity in woodchuck hepatitis virus chronically infected woodchuck assessed as serum alanine aminotransferase level at 30 mg/kg/day, po after 4 weeks; format: organism-based; design: route oral; settings: in vivo, 672 h; method in brief: as §2
Rhesus monkey [8] = assay: AUC in po dosed rhesus monkey assessed as serum 9-(beta-D-1,3-dioxolan-4-yl)guanine level; format: ADME, organism-based, Macaca mulatta, Plasma; settings: in vivo
[9] = Terminal elimination half life in orally dosed mouse; format: ADME, organism-based; settings: in vivo, po, read-out: beta t1/2 (converted)
[10] = Terminal elimination half life in orally dosed monkey; format: ADME, organism-based, Macaca mulatta; settings: rhesus monkey, in vivo, po; read-out: beta t1/2 (converted)
[11] = AUC (0 to infinity) in woodchuck hepatitis virus-negative woodchucks at 33.3 mg/kg, iv administered as single dose followed by dose of 33.3 mg/kg, po after 4 weeks washout period; format: ADME, organism-based; settings: marmota monax, plasma
Method in brief: (§3)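 Three WHV-negative adult woodchucks got a 33.3 mg/kg iv bolus, with one saline control. After a 4-week washout the same three got 33.3 mg/kg orally. Blood was drawn predose and at 0.25–24 h. Serum APD and DXG were measured by HPLC-UV (LOQ 0.2 µM) and analysed noncompartmentally. AUC0-∞ used the trapezoidal rule, extrapolated by Clast/λz.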

[12] = Terminal elimination half life in woodchuck hepatitis virus-negative woodchucks at 33.3 mg/kg, iv administered as single dose; format: ADME, organism-based; design: dose 33.3 mg/kg, route intravenous; settings: marmota monax, in vivo, read-out: beta t1/2 (converted); method in brief: as §3
[13] = Terminal elimination half life in woodchuck hepatitis virus-negative woodchucks at 33.3 mg/kg, iv administered as single dose followed by dose of 33.3 mg/kg, po after 4 weeks washout period; format: ADME, organism-based; settings: marmota monax, in vivo, read-out: beta t1/2 (converted); method in brief: as §3
[14] = system: Woodchuck hepatitis virus; assay: Antiviral activity against woodchuck hepatitis virus chronically infected orally dosed woodchucks assessed as reduction in serum viremia administered once daily for 4 weeks; format: functional, organism-based
Method in brief: (§4)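 Chronic WHV carriers were stratified into groups of five. They were dosed orally once daily for 4 weeks at 1, 3, 10 or 30 mg/kg/day, or given liquid-diet placebo; drug was dissolved in saline and suspended in diet by syringe. Serum WHV DNA was measured weekly by triplicate dot blot (sensitivity 1.0 x 107 WHVge/ml) or triplicate real-time PCR (1.0 x 103 WHVge/ml) against pWHV8 standards. Log values were compared with pretreatment and placebo by repeated-measures ANOVA with Holm-Sidak tests.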

[15] = system: Woodchuck hepatitis virus; assay: Antiviral activity against woodchuck hepatitis virus chronically infected woodchucks assessed as reduction of serum viral DNA at 1 mg/kg/day, po after 4 weeks; format: functional, organism-based; method in brief: as §4
[16] = system: Woodchuck hepatitis virus; assay: Antiviral activity against woodchuck hepatitis virus chronically infected woodchucks assessed as log reduction of serum viral DNA at 3 mg/kg/day, po after 4 weeks; format: functional
Method in brief: (§5)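 Chronic WHV-carrier adult woodchucks were stratified into groups of five and dosed orally once daily for 4 weeks (saline solution in liquid diet; diet-alone placebo). Serum WHV DNA was measured weekly by dot blot (sensitivity 1.0 x 10^7 WHVge/ml) or by triplicate real-time PCR (sensitivity 1.0 x 10^3 WHVge/ml) against pWHV8 standards. Log values were compared with week 0 and placebo by repeated-measures ANOVA with Holm-Sidak.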

[17] = system: Woodchuck hepatitis virus; assay: Antiviral activity against woodchuck hepatitis virus chronically infected woodchucks assessed as log reduction of serum viral DNA at 10 mg/kg/day, po after 4 weeks; format: functional; method in brief: as §5
[18] = system: Woodchuck hepatitis virus; assay: Antiviral activity against woodchuck hepatitis virus chronically infected woodchucks assessed as log reduction of serum viral DNA at 30 mg/kg/day, po after 4 weeks; format: functional; method in brief: as §5
[19] = system: Woodchuck hepatitis virus; assay: Antiviral activity against woodchuck hepatitis virus chronically infected in woodchucks assessed as reduction in viral surface antigen level in blood at 30 mg/kg/day, po after 4 weeks; format: functional
Method in brief: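 Adult woodchucks chronically infected with WHV, in groups of five, got the drug dissolved in isotonic saline and suspended in a semisynthetic liquid diet, by oral dose syringe once daily for 4 weeks. Placebo was diet alone. Serum WHsAg was measured by WHV-specific enzyme immunoassay (optical density units) before, during and after treatment up to week 16.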

[20] = system: Woodchuck hepatitis virus; assay: Antiviral activity against woodchuck hepatitis virus chronically infected in woodchucks assessed as reduction in anti-WHV core antigen antibody levels at 30 mg/kg/day, po after 4 weeks; format: functional, organism-based
[21] = system: Woodchuck hepatitis virus; assay: Antiviral activity against woodchuck hepatitis virus chronically infected in woodchucks M7236 assessed as reduction in anti-WHs antibody levels at 30 mg/kg/day, po after 4 weeks; format: functional, organism-based
[22] = system: Woodchuck hepatitis virus; assay: Antiviral activity against woodchuck hepatitis virus chronically infected in woodchucks M7250 assessed as reduction in anti-WHs antibody levels at 30 mg/kg/day, po after 4 weeks; format: functional, organism-based
[23] = system: Woodchuck hepatitis virus; assay: Antiviral activity against woodchuck hepatitis virus chronically infected woodchucks assessed as reduction of viral DNA replicative intermediates at 1 mg/kg/day, po after 4 weeks; format: functional, organism-based; method in brief: as §1
[24] = system: Woodchuck hepatitis virus; assay: Antiviral activity against woodchuck hepatitis virus chronically infected woodchucks assessed as reduction of viral DNA replicative intermediates at 3 mg/kg/day, po after 4 weeks; format: functional, organism-based; method in brief: as §1
[25] = AUC (0 to infinity) in woodchuck hepatitis virus-negative woodchucks at 33.3 mg/kg, iv administered as single dose; format: ADME, organism-based; design: time infinity, dose 33.3 mg/kg, route intravenous; settings: marmota monax, plasma; method in brief: as §3
[26] = Cmax in woodchuck hepatitis virus-negative woodchucks at 33.3 mg/kg, iv administered as single dose; format: ADME, organism-based; design: dose 33.3 mg/kg, route intravenous; settings: marmota monax, in vivo; method in brief: as §3
[27] = Cmax in woodchuck hepatitis virus-negative woodchucks at 33.3 mg/kg, iv administered as single dose followed by dose of 33.3 mg/kg, po after 4 weeks washout period; format: ADME, organism-based; settings: marmota monax, in vivo; method in brief: as §3
[28] = Oral bioavailability in mouse; format: ADME, organism-based; settings: in vivo
[29] = AUC (0 to infinity) in orally dosed mouse; format: ADME, organism-based; design: route oral, time infinity; settings: plasma, po
[30] = AUC (0 to infinity) in iv dosed mouse; format: ADME, organism-based; design: route intravenous, time infinity; settings: plasma
Mus musculus = assay: Terminal elimination half life in orally dosed mouse assessed as 9-(beta-D-1,3-dioxolan-4-yl)guanine; format: ADME, organism-based; settings: in vivo, po
Rhesus monkey [31] = assay: Terminal elimination half life in orally dosed monkey assessed as 9-(beta-D-1,3-dioxolan-4-yl)guanine; format: ADME, organism-based, Macaca mulatta; settings: in vivo, po
Marmota monax [32] = assay: Cmax in woodchuck hepatitis virus-negative woodchucks assessed as 9-(beta-D-1,3-dioxolan-4-yl)guanine at 33.3 mg/kg iv followed by after 4 weeks washout period administered 33.3 mg/kg, po; format: ADME, organism-based; settings: in vivo, 672 h; method in brief: as §3
Marmota monax [33] = assay: AUC (0 to infinity) in woodchuck hepatitis virus-negative woodchucks assessed as 9-(beta-D-1,3-dioxolan-4-yl)guanine at 33.3 mg/kg, iv administered as single dose; format: ADME, organism-based, Plasma; design: time infinity, dose 33.3 mg/kg, route intravenous; settings: in vivo; method in brief: as §3
Marmota monax [34] = assay: AUC (0 to infinity) in woodchuck hepatitis virus -negative woodchucks assessed as 9-(beta-D-1,3-dioxolan-4-yl)guanine at 33.3 mg/kg, iv administered as single dose followed by dose of 33.3 mg/kg, po after 4 weeks washout period; format: ADME, organism-based, Plasma; settings: in vivo, 672 h; method in brief: as §3
Marmota monax [35] = assay: Terminal elimination half life in woodchuck hepatitis virus-negative woodchucks assessed as 9-(beta-D-1,3-dioxolan-4-yl)guanine at 33.3 mg/kg, iv administered as single dose; format: ADME, organism-based; design: dose 33.3 mg/kg, route intravenous; settings: in vivo; method in brief: as §3
Marmota monax [36] = assay: Terminal elimination half life in woodchuck hepatitis virus -negative woodchucks assessed as 9-(beta-D-1,3-dioxolan-4-yl)guanine at 33.3 mg/kg, iv administered as single dose followed by dose of 33.3 mg/kg, po after 4 weeks washout period; format: ADME, organism-based; settings: in vivo, 672 h; method in brief: as §3
Marmota monax [37] = assay: Cmax in woodchuck hepatitis virus-negative woodchucks assessed as 9-(beta-D-1,3-dioxolan-4-yl)guanine at 33.3 mg/kg, iv administered as single dose; format: ADME, organism-based; design: dose 33.3 mg/kg, route intravenous; settings: in vivo; method in brief: as §3

In the case of `CC(=O)OCC(CCn1cnc2cnc(N)nc21)COC(C)=O` [FAMCICLOVIR], the Activity [1] is reported as 1.4.

`Nc1ccn([C@H]2C[C@H](O)[C@@H](CO)O2)c(=O)n1` [DOXECITINE] showed an Activity [1] of 2.

Compound `Nc1nc(=O)n([C@@H]2CS[C@H](CO)O2)cc1F` [EMTRICITABINE] has an Activity [1] of 4.9.

Work on `Cc1cn([C@@H]2C[C@@H](O)[C@H](CO)O2)c(=O)[nH]c1=O` [TELBIVUDINE] yielded an Activity [1] of 7.

`CC(C)(C)C(=O)OCOP(=O)(COCCn1cnc2c(N)ncnc21)OCOC(=O)C(C)(C)C` [ADEFOVIR DIPIVOXIL] showed an Activity [1] of 1.8 and an Activity [2] greater than 2.5.

In the case of `Nc1ncc2ncn([C@H]3CO[C@@H](CO)O3)c2n1`, the Activity [3] is reported as “inactive”, the Activity [4] is reported as “Active” and the Activity (Marmota monax [5]) is reported as “Non-toxic”. For the same compound, the Activity (Marmota monax [6]) was 211.5 IU/L, the Activity (Marmota monax [7]) was 9.5 IU/L and the “%AUC” value (Rhesus monkey [8]) was 75%. For the same compound, the half-life [9] was 0.3 h, the half-life [10] was 0.5 h and the AUC(0-inf) [11] was 49.4 µM·h. For the same compound, the half-life [12] was 1.7 h, the half-life [13] was 3 h and the Activity [14] was “Dose-dependent effect”. The Activity [15] was “inactive”, the Activity [16] was 0.4 and the Activity [17] was 0.7. The Activity [18] was 1.9, the “fold change (FC)” value [19] was 1.4 and the Activity [20] was “inactive”. The Activity [21] was “inactive”, the Activity [22] was “inactive” and the Activity [23] was “inactive”. For the same compound, the Activity [24] was “inactive”, the AUC(0-inf) [25] was 203 µM·h and the Cmax [26] was 112 µM. For the same compound, the Cmax [27] was 16.8 µM.

Compound `Nc1nc2c(ncn2[C@H]2CO[C@@H](CO)O2)c(=O)[nH]1` has a bioavailability [28] of 114%, an AUC(0-inf) [29] of 930 µM·h and an AUC(0-inf) [30] of 818 µM·h. For the same compound, the “beta t1/2” value (Mus musculus) was 1 h, the “beta t1/2” value (Rhesus monkey [31]) was 1.5 h and the Cmax (Marmota monax [32]) was 20.3 µM. For the same compound, the AUC (Marmota monax [33]) was 146.2 µM·h, the AUC (Marmota monax [34]) was 309.7 µM·h and the “beta t1/2” value (Marmota monax [35]) was 3.7 h. The “beta t1/2” value (Marmota monax [36]) was 12.1 h and the Cmax (Marmota monax [37]) was 24.6 µM.
